Series [1] is described as follows: Clearance in dog at 1 mg/kg, iv administered as 20% cyclodextrin solution. In kind it is ADME, organism-based, Canis lupus familiaris. Particulars: in vivo. The method, boiled down:
(§1)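 Single 1 mg/kg iv dose given as a 20% cyclodextrin solution to rat, dog (male, fasted, crossover, n = 4) or monkey (male, fasted). Clearance, volume of distribution and half-life were calculated. Clearance is also expressed relative to species hepatic blood flow (Qh).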

Series [2] can be described thus: Cmax in Sprague-Dawley rat at 10 mg/kg, po administered as suspension in 20% cyclodextrin. In kind it is ADME, organism-based. Further details: dose 10 mg/kg, route oral. The note with it: in vivo.
A short description of series [3]: Paradoxical activation of RAS/RAF/MEK signaling pathway in human HCT116 cells expressing wild type BRAF assessed as ERK phosphorylation at <100 nM. It is filed as cell-based. Particulars: HCT-116.
Series [4] in a line: AUC (0 to 24 hrs) in Sprague-Dawley rat at 10 mg/kg, po administered as suspension in 20% cyclodextrin. Particulars: in vivo. It is filed as ADME, organism-based. Further details: dose 10 mg/kg, time < 24 hr, route oral.
Series [5] in a line: Oral bioavailability in Sprague-Dawley rat at 10 mg/kg administered as suspension in 1% HEC. In kind it is ADME, organism-based. Particulars: in vivo.
For another series, the target named is GTPase KRas (Homo sapiens, UniProt P01116, G13D). The series can be described thus: Inhibition of KRAS G13D mutant in human HCT116 cells assessed as inhibition of ERK phosphorylation by ELISA. It is filed as cell-based, HCT-116. The method, boiled down:
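HCT116 cells (KRAS G13D, BRAF WT; RAF signalling via CRAF) were treated with compound, and the change in cellular phospho-ERK was measured. IC50 was taken as the concentration inhibiting phospho-ERK.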
Background: An ELISA detects its analyte on a solid surface through an enzyme-linked reagent.

Series [6] is described as follows: AUC (0 to 24 hrs) in monkey at 10 mg/kg, po administered as suspension in 20% cyclodextrin. It is filed as ADME, organism-based, Macaca mulatta. Particulars: rhesus monkey, in vivo. Further details: dose 10 mg/kg, time < 24 hr, route oral. The method, boiled down: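 Male, fasted monkeys given a 10 mg/kg oral formulation as part of an iv/po PK study. Plasma exposure and half-life were derived.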

Series [7] is described as follows: Permeability across MDCK cells expressing MDR1. Particulars: dog, read-out: permeability. It is filed as ADME, cell-based, Canis lupus familiaris.
Series [8] can be described thus: Cmax in Sprague-Dawley rat at 10 mg/kg, po administered as suspension in 1% HEC. Particulars: in vivo. It is filed as ADME, organism-based. Further details: dose 10 mg/kg, route oral.
The nature of series [9]: Half life in dog at 1 mg/kg, iv administered as 20% cyclodextrin solution. Particulars: in vivo. It is filed as ADME, organism-based, Canis lupus familiaris. The method in brief:
as §1

A further series concerns the target MAP kinase p38 (Homo sapiens, UniProt O15264+Q15759+Q16539+P53778). The series can be described thus: Competitive binding affinity to p38 in human A375 cells after 15 mins in presence of ATP analogue. It is filed as cell-based. Particulars: a-375. The method, boiled down: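 A375 whole-cell lysate incubated with compound for 15 min. Binding to over 170 kinases was measured by direct competition with an ATP analog (KiNativ platform). IC50 reported in nM.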

Series [10] can be described thus: Clearance in Sprague-Dawley rat at 1 mg/kg, iv administered as suspension in 20% cyclodextrin. It is filed as ADME, organism-based. The note with it: in vivo.
The next series deals with Canis familiaris. In words: Clearance in dog at 1 mg/kg, iv administered as suspension in 20% cyclodextrin relative to hepatic blood flow. Particulars: in vivo. It is filed as ADME, organism-based, Canis lupus familiaris.

Calls of active or inactive are those of the source. No cut-off for these calls is given here.

A word on the clearance: it is a measure of how efficiently the substance is removed, as volume per time. Usually Cmax stands for the maximum level reached in the sampled fluid or tissue. Usually AUC(0-t) stands for the area under the concentration-time curve up to a stated or last time point. The term bioavailability denotes dose-corrected exposure relative to a reference, in per cent. What is called IC50 is the concentration that inhibits the measured activity by half. Broadly, the half-life is the time in which the quantity being followed falls by half.

Sequence of GTPase KRas (P01116 whole entry G13D): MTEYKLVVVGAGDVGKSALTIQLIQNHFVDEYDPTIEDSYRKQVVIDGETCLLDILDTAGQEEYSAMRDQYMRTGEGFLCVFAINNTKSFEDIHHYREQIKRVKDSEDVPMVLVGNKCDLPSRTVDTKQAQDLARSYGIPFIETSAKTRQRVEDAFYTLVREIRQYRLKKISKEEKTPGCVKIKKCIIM

For `CNc1ncc2cc(-c3cc(NC(=O)NCCC(C)(C)C)c(F)cc3C)c(C)nc2n1` [LY-3009120], the results for the clearance in [1] and in series [10] were 14.6 mL/min/kg and 34.1 mL/min/kg, respectively. The peak concentration (Cmax) in series [2] was 396 ng/mL; in [8] it was 34.4 ng/mL. For the same molecule, the result in series [3] was Active. Further, the exposure AUC(0-t) at 24 h in series [4] was found to be 1670 ng·h/mL; in [6] it was 1260 ng·h/mL. The molecule further returned a bioavailability in [5] of 3.6%. In addition, the 50% inhibitory concentration (IC50) turned out to be 150 nM on GTPase KRas and 61 nM at MAP kinase p38. Moreover, the Papp in [7] amounted to 47 ×10⁻⁶ cm/s. The half-life in series [9] is 1.8 h. Also, the CL with Canis familiaris was 30%.

The values above are taken from ChEMBL document CHEMBL3576847, “Discovery of 1-(3,3-dimethylbutyl)-3-(2-fluoro-4-methyl-5-(7-methyl-2-(methylamino)pyrido[2,3-d]pyrimidin-6-yl)phenyl)urea (LY3009120) as a pan-RAF inhibitor with minimal paradoxical activation and activity against BRAF or RAS mutant tumor cells” (J Med Chem, 2015).
